Reference: ChEMBL document CHEMBL1143402 (PLoS Med, 2006)

How the values were obtained:
[1] = system: Mycobacterium tuberculosis; assay: Inhibition of fatty acid synthesis in Mycobacterium bovis BCG after 60 mins; type: functional, organism-based; conditions: variant bovis BCG, 1 h
In short: (§1)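 M. bovis BCG culture incubated with compound or DMSO plus 2-^14C acetate at 37 °C for 60 min. Cells saponified with KOH/methanol, acid-extracted into hexane, methyl-esterified. Fatty and mycolic acid subclasses separated by two-solvent TLC (n = 3) and quantified by phosphorimaging as % of control.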

[2] = system: Mycobacterium tuberculosis; assay: Inhibition of alpha-mycolic acid synthesis in Mycobacterium bovis BCG after 60 mins; type: functional, organism-based; conditions: variant bovis BCG, 1 h; in short: as §1

## C[C@]1(COc2ccc(N3CCC(Oc4ccc(OC(F)(F)F)cc4)CC3)cc2)Cn2cc([N+](=O)[O-])nc2O1
[1]
  IC50: > 0.25 µg/mL
[2]
  IC50: > 0.25 µg/mL

## NNC(=O)c1ccncc1 [ISONIAZID]
[1]
  IC50: > 4 µg/mL
